# Measured values from ChEMBL document CHEMBL1165856, “Naftifine-analogues as anti-Trypanosoma cruzi agents” (Eur J Med Chem, 2010).
# Columns and labels:
# [1] = Selectivity index, ratio of ID50 for mouse J774 cells to ID50 for Trypanosoma cruzi Tulahuen 2; assay type: toxicity, cell-based; conditions: J774 cells versus Trypanosoma cruzi Tulahuen 2
# How it was run: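 Selectivity index is the ID50 in J-774 macrophages (48 h MTT) divided by the ID50 against Tulahuen 2 epimastigotes (day-5 A600 growth).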
# Trypanosoma cruzi [2] = assay: Antitrypanosomal activity against Trypanosoma cruzi Tulahuen 2; assay type: functional; conditions: read-out: ID50 (the source's name)
# How it was run: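 Epimastigotes were grown at 28 °C in BHI-tryptose with 5% FBS. Stationary-phase parasites are inoculated at 8 × 10⁶ cells/mL into medium containing increasing drug concentrations from DMSO stock (final DMSO ≤0.4%; vehicle control). Growth is followed by A600. ID50 is the concentration that halves the day-5 absorbance ratio relative to control.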
# [3] = Cytotoxicity against mouse J774 cells after 48 hrs by MTT assay; assay type: cell-based; conditions: read-out: ID50
# How it was run: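 J-774 macrophages were seeded at 1 × 10⁵ cells/well in RPMI 1640 with 20% heat-inactivated FCS and left to attach for 48 h at 37 °C in 5% CO₂. Cells were then exposed to compounds for 48 h. MTT was added at 0.4 mg/mL final, formazan was dissolved in DMSO, and A595 was read. ID50 is the concentration cutting control absorbance by 50%, averaged over three experiments.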
# Trypanosoma cruzi [4] = assay: Antitrypanosomal activity against Trypanosoma cruzi Tulahuen 2 at 25 uM; assay type: functional
# How it was run: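 Tulahuen 2 epimastigotes (8 × 10⁶ cells/mL, 28 °C, BHI-tryptose with 5% FBS) were exposed to a single drug concentration, with final DMSO ≤0.4% and a vehicle control. Percent growth inhibition = {1 − [(Ap − A0p)/(Ac − A0c)]} × 100, using A600 of drug and control cultures at day 0 and day 5.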
# Aspergillus flavus = assay: Antifungal activity against Aspergillus flavus ATCC 9170 after 48 hrs; assay type: functional; conditions: ATCC 9170, 48 h
# How it was run: (§1)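 Aspergillus spp. were tested by CLSI M38-A broth microdilution in RPMI 1640 with MOPS at pH 7.0. Spore inoculum is 10³ CFU/mL, with two-fold compound dilutions and final DMSO ≤1%. Incubated at 35 °C in a moist, dark chamber. MIC is read visually as total growth inhibition, at a time set by growth of the control fungus.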
# Nannizzia gypsea = assay: Antifungal activity against Microsporum gypseum C 115 after 48 hrs; assay type: functional; conditions: C 115, 48 h
# How it was run: (§2)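 Dermatophytes were tested by CLSI M38-A microdilution in MOPS-buffered RPMI 1640 at pH 7.0. Inoculum is 10³ CFU/mL, with two-fold serial compound dilutions and final DMSO ≤1%. Trays are kept at 28–30 °C in a moist, dark chamber. MIC is the lowest concentration with total growth inhibition, read visually when control growth allows.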
# Candida albicans = assay: Antifungal activity against Candida albicans ATCC 10231 after 48 hrs; assay type: functional; conditions: ATCC 10231, 48 h
# How it was run: (§3)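 CLSI M27-A2 broth microdilution in RPMI 1640 buffered to pH 7.0 with MOPS. Inoculum is 10³ CFU/mL from Sabouraud-grown yeasts. Compound is two-fold serially diluted, final DMSO ≤1%. Incubated at 35 °C in a moist, dark chamber and read visually at 48 h. MIC is the lowest concentration giving total growth inhibition.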
# Trichophyton rubrum = assay: Antifungal activity against Trichophyton rubrum C 113 after 48 hrs; assay type: functional; conditions: C 113, 48 h; how it was run: as §2
# Candida tropicalis = assay: Antifungal activity against Candida tropicalis C 131 2000 after 48 hrs; assay type: functional; conditions: Candida tropicalis, C 131 2000, 48 h; read-out: MIC; how it was run: as §3
# Cryptococcus neoformans = assay: Antifungal activity against Cryptococcus neoformans ATCC 32264 after 48 hrs; assay type: functional; conditions: Cryptococcus neoformans, ATCC 32264, 48 h; read-out: MIC; how it was run: as §3
# [5] = system: Trichophyton mentagrophytes; assay: Antifungal activity against Trichophyton mentagrophytes ATCC 9972 after 48 hrs; assay type: functional; conditions: ATCC 9972, 48 h; how it was run: as §2
# Aspergillus niger = assay: Antifungal activity against Aspergillus niger ATCC 9029 after 48 hrs; assay type: functional; conditions: ATCC 9029, 48 h; how it was run: as §1
# Saccharomyces cerevisiae = assay: Antifungal activity against Saccharomyces cerevisiae ATCC 9763 after 48 hrs; assay type: functional; conditions: ATCC 9763, 48 h; how it was run: as §3
# Aspergillus fumigatus = assay: Antifungal activity against Aspergillus fumigatus ATCC 26934 after 48 hrs; assay type: functional; conditions: ATCC 26934, 48 h; how it was run: as §1
Structure (SMILES),IC50 (Trypanosoma cruzi [2]) [µM],MIC (Aspergillus flavus) [µg/mL],MIC (Nannizzia gypsea) [µg/mL],MIC (Candida albicans) [µg/mL],MIC (Trichophyton rubrum) [µg/mL],MIC (Candida tropicalis) [µg/mL],MIC (Cryptococcus neoformans) [µg/mL],MIC [5] [µg/mL],MIC (Aspergillus niger) [µg/mL],MIC (Saccharomyces cerevisiae) [µg/mL],MIC (Aspergillus fumigatus) [µg/mL],selectivity ratio [1],CC50 at 48 h [3] [µM],further results
Cc1c(C(=O)Nc2ccccc2)[n+]([O-])c2cc(CN(C)C/C=C/c3ccccc3)ccc2[n+]1[O-],,,,,,,,,,,,,,inhibition at 25 µM (Trypanosoma cruzi [4]): 34%
C=CCNC(=S)N/N=C/c1ccc2c(c1)[n+]([O-])c(C(=O)Nc1ccccc1)c(-c1ccccc1)[n+]2[O-],,,,,,,,,,,,,,inhibition at 25 µM (Trypanosoma cruzi [4]): 18%
N#Cc1c2ccccc2[n+]([O-])n1CC/C=C\c1ccccc1,,,,,,,,,,,,,,inhibition at 25 µM (Trypanosoma cruzi [4]): 30%
C[C@@H]1[C@H](O)[C@@H](C)/C=C/C=C/C=C/C=C/C=C/C=C/C=C/[C@H](O[C@@H]2O[C@H](C)[C@@H](O)[C@H](N)[C@@H]2O)C[C@@H]2O[C@](O)(C[C@@H](O)C[C@@H](O)[C@H](O)CC[C@@H](O)C[C@@H](O)CC(=O)O[C@H]1C)C[C@H](O)[C@H]2C(=O)O [AMPHOTERICIN B],,0.5,0.125,0.78,0.075,1.56,0.25,0.075,0.5,0.5,0.5,,,
CC(=O)N1CCN(c2ccc(OCC3COC(Cn4ccnc4)(c4ccc(Cl)cc4Cl)O3)cc2)CC1 (stereo not given) [KETOCONAZOLE],,0.5,0.05,0.5,0.025,0.5,0.25,0.025,0.25,0.5,0.125,19.9,339,
CC1CS(=O)(=O)CCN1/N=C/c1ccc([N+](=O)[O-])o1 (stereo not given) [NIFURTIMOX],,,,,,,,,,,,> 33.3,,

# Continued, in another order:
IC50 (Trypanosoma cruzi [2]) [µM],MIC (Aspergillus flavus) [µg/mL],MIC (Nannizzia gypsea) [µg/mL],MIC (Candida albicans) [µg/mL],MIC (Trichophyton rubrum) [µg/mL],MIC (Candida tropicalis) [µg/mL],MIC (Cryptococcus neoformans) [µg/mL],MIC [5] [µg/mL],MIC (Aspergillus niger) [µg/mL],MIC (Saccharomyces cerevisiae) [µg/mL],MIC (Aspergillus fumigatus) [µg/mL],Structure (SMILES),selectivity ratio [1],CC50 at 48 h [3] [µM],further results
22.7,,,,,,,,,,,CN(C/C=C/c1ccccc1)Cc1ccc2c(c1)=[N+]([O-])C(C)(C)[N+]=2[O-],> 17.6,> 400,
23.1,,,,,,,,,,,COc1nn(CCOCCN(C)C/C=C/c2ccccc2)c2ccc([N+](=O)[O-])cc12,< 4.3,< 100,
10,,,,,,,,,,,CN(C/C=C/c1ccccc1)CCOCCn1nc(OCc2ccccc2)c2cc([N+](=O)[O-])ccc21,< 10,< 100,
25,,,,,,,,,,,CC1(C)[N+]([O-])=c2ccc(CN3CCN(C/C=C/c4ccccc4)CC3)cc2=[N+]1[O-],4.4,109,
4.5,,,,,,,,,,,O=[N+]([O-])c1ccc2c(c1)c(OCc1ccccc1)nn2CCOCCNCCC/C=C/c1ccccc1,< 22.2,< 100,
6.5,> 250,125,> 250,125,> 250,> 250,125,> 250,> 250,> 250,O=[N+]([O-])c1ccc2c(c1)c(OCc1ccccc1)nn2CCOCCN1CCN(C/C=C/c2ccccc2)CC1,< 15.4,< 100,MFC (Nannizzia gypsea): > 250 µg/mL; MFC (Trichophyton rubrum): > 250 µg/mL; MFC [5]: > 250 µg/mL
,> 250,> 250,> 250,> 250,> 250,> 250,> 250,> 250,> 250,> 250,C=CCNC(=S)N/N=C/c1ccc2no[n+]([O-])c2c1,,,inhibition at 25 µM (Trypanosoma cruzi [4]): 33%
,0.78,0.04,1.56,0.01,1.56,0.39,0.025,1.56,3.12,0.78,CN(C/C=C/C#CC(C)(C)C)Cc1cccc2ccccc12 [TERBINAFINE],< 10,< 100,
